40 compounds from PubChem BioAssay AID588830 (Broad Institute, 2011) can be followed below.

Calls of active or inactive are those of the source.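 The calls were made as follows: active = fitted IC50 for falling signal at or below ten times the top tested dose; inconclusive = flat fit with 30 to 70% signal loss, or poor fit; inactive = the rest.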

The IC50 is the concentration needed to halve the response being measured.

System in the first assay: not listed separately
Description: ATP-based viability of SR-BI CHO cells – cell-based, CellTiter-Glo luminescence, 3 h, dry powder, cytotoxicity control for SR-BI HDL uptake inhibitor project, dose response (AID 588830). As to conditions: ldlA[mSR-BI] CHO cells viability, CellTiter-Glo ATP, 3 h; at 35 µM (top of the series). The method in brief:
(§1)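 System: ldlA[mSR-BI] cells | Buffer or medium: Ham's F12 with 10% FCS and PSG | Doses: 8-concentration series per compound, added by pin transfer | Timing: 3 h compound exposure at 37 °C, 10 min reagent incubation | Measured by: Luminescence of cellular ATP via Cell Titer Glo reagent | Measure: Cytotoxicity IC50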
On the technique in general: In ATP-based viability assays light output follows the ATP content of the culture.
For `CC(C)OCCCNC(=O)c1ccc(C2SCC(=O)N2Cc2ccco2)cc1` (stereo not given), the activity change, negative = cytotoxicity is -4.74% (inactive). Consider `O=C(Nc1ccc(-c2nc3ccc(NC(=O)c4ccc(Cl)cc4)cc3[nH]2)cc1)c1ccc(Cl)cc1`, for which the activity change, negative = cytotoxicity is 3.4% (inactive). As for `C[C@H]1CN([C@@H](C)CO)C(=O)c2cccc(NC(=O)Nc3ccccc3)c2O[C@@H]1CN(C)Cc1ccc(Cl)c(Cl)c1`, the activity change, negative = cytotoxicity was -15.5% (inactive).

As to `C[C@H]1CN([C@@H](C)CO)C(=O)c2cccc(NC(=O)Nc3ccc(F)cc3)c2O[C@@H]1CN(C)Cc1ccc(Cl)c(Cl)c1`, the activity change, negative = cytotoxicity was -26.7% (inactive). With `C[C@@H]1CN([C@H](C)CO)C(=O)c2cc(NC(=O)Cc3cn(C)c4ccccc34)ccc2O[C@H]1CN(C)S(=O)(=O)c1ccccc1`, the activity change, negative = cytotoxicity is 1.08% (inactive). In the case of `COc1ccc([C@H]2CC(=O)C=C(c3cccc4c3sc3ccccc34)C2)cc1OC`, the activity change, negative = cytotoxicity was -5.27% (inactive). Turning to `C[C@H]1CN([C@@H](C)CO)C(=O)c2cccc(NC(=O)Nc3ccccc3)c2O[C@@H]1CN(C)Cc1ccccc1`, the activity change, negative = cytotoxicity is 0.984% (inactive).

As for `COc1ccc(-c2nnn(CC(=O)N(C3CCCCC3)C(C)C(=O)NC3CCCC3)n2)cc1OC` (stereo not given), the activity change, negative = cytotoxicity is -4.74% (inactive). As to `CCOC(=O)Nc1cccc(NC(=O)c2cc(OC)cc(OC)c2)c1`, the activity change, negative = cytotoxicity is -7.68% (inactive). Regarding `C[C@@H]1CN([C@H](C)CO)C(=O)c2cc(NC(=O)Cc3cn(C)c4ccccc34)ccc2O[C@@H]1CN(C)S(=O)(=O)c1ccc(F)cc1`, the activity change, negative = cytotoxicity was 2.73% (inactive). Still for that read-out and setting: to `C[C@@H]1CN([C@H](C)CO)C(=O)c2cc(NC(=O)Cc3cn(C)c4ccccc34)ccc2O[C@H]1CN(C)S(=O)(=O)c1ccc(F)cc1` belongs 1.06% (inactive). Turning to `C[C@H](CO)N1C[C@H](C)[C@H](CN(C)S(=O)(=O)c2ccc(F)cc2)Oc2ccc(NC(=O)Cc3ccccc3)cc2C1=O`, the activity change, negative = cytotoxicity is -1.65% (inactive). Regarding `Cc1cc(SC(C)C(=O)Nc2ncc(Cl)cc2Cl)nc2ccccc12` (stereo not given), the activity change, negative = cytotoxicity is -10.7% (inactive). In the case of `C[C@H]1CN([C@@H](C)CO)C(=O)c2cccc(NC(=O)Nc3ccccc3)c2O[C@@H]1CN(C)C`, the activity change, negative = cytotoxicity was -1.76% (inactive).

`O=C(Nc1ccc(-c2nc3ccc(NC(=O)c4ccccc4[N+](=O)[O-])cc3[nH]2)cc1)c1ccccc1[N+](=O)[O-]`: the activity change, negative = cytotoxicity was 6.32% (inactive).

On to `O=C(Nc1ccc(-c2nc3cc(NC(=O)c4ccccc4Cl)ccc3o2)cc1)c1ccccc1Cl`, for which the activity change, negative = cytotoxicity is 11.9% (inactive).

In the case of `C[C@@H]1CN([C@@H](C)CO)C(=O)c2cc(NC(=O)Cc3cn(C)c4ccccc34)ccc2O[C@@H]1CN(C)S(=O)(=O)c1ccc(F)cc1`, the activity change, negative = cytotoxicity was 2.84% (inactive). Still for that read-out and setting: to `COc1cccc(-c2csc(N3CCN(C(=S)Nc4cccc(Cl)c4)CC3)n2)c1` belongs -9.99% (inactive); to `C[C@H]1CN([C@@H](C)CO)C(=O)c2cc(NC(=O)Cc3cn(C)c4ccccc34)ccc2O[C@@H]1CN(C)S(=O)(=O)c1ccc(F)cc1`, 1.18% (inactive); to `C[C@@H]1CN([C@@H](C)CO)C(=O)c2cc(NC(=O)Cc3cn(C)c4ccccc34)ccc2O[C@H]1CN(C)S(=O)(=O)c1ccc(F)cc1`, -8.52% (inactive). As for `N#Cc1sc2nc(C3CC3)cc(-c3ccc(Cl)cc3)c2c1N`, the activity change, negative = cytotoxicity is -7.15% (inactive). For the compound `Cc1cc(C)n(CC(=O)NC2CCCc3c2cnn3-c2ccc(C)c(C)c2)n1` (stereo not given), the activity change, negative = cytotoxicity was -4.16% (inactive). Regarding `C[C@H]1CN([C@@H](C)CO)C(=O)c2cccc(NS(C)(=O)=O)c2O[C@@H]1CN(C)Cc1ccc(Cl)c(Cl)c1`, the activity change, negative = cytotoxicity was 1.6% (inactive). With `O=C(Nc1ccc(Cl)cc1C(=O)c1ccc(Cl)cc1)c1cc(Br)ccc1NS(=O)(=O)c1ccc(Cl)cc1`, the activity change, negative = cytotoxicity was -10% (inactive). Take `C[C@H](CO)N1C[C@H](C)[C@H](CN(C)S(=O)(=O)c2ccc(F)cc2)Oc2ccc(NS(C)(=O)=O)cc2C1=O`: the activity change, negative = cytotoxicity was -6.43% (inactive). For the compound `O=C(Nc1ccccc1Cl)c1ccccc1NS(=O)(=O)c1ccccc1`, the activity change, negative = cytotoxicity was -1.11% (inactive). Take `C[C@H](CO)N1C[C@H](C)[C@H](CN(C)S(=O)(=O)c2ccc(F)cc2)Oc2ccc(NC(=O)Cc3cn(C)c4ccccc34)cc2C1=O`: the activity change, negative = cytotoxicity is -10% (inactive). The same measure, in the same setting: then `C[C@@H]1CN([C@H](C)CO)C(=O)Cc2cc(NC(=O)Cc3cn(C)c4ccccc34)ccc2O[C@H]1CN(C)S(=O)(=O)c1ccc(F)cc1`, with 1.4% (inactive). Same read-out and setting: then `C[C@H](CO)N1C[C@H](C)[C@@H](CN(C)S(=O)(=O)c2ccc(F)cc2)Oc2ccc(NC(=O)Cc3cn(C)c4ccccc34)cc2C1=O`, with -0.528% (inactive). Regarding `C[C@H]1CN([C@@H](C)CO)C(=O)c2cccc(N(C)C)c2O[C@@H]1CN(C)Cc1ccc(Cl)c(Cl)c1`, the activity change, negative = cytotoxicity was -3.41% (inactive).

Take `O=C(Nc1ccc(-c2nc3cc(NC(=O)c4ccccc4[N+](=O)[O-])ccc3o2)cc1)c1ccccc1[N+](=O)[O-]`: the activity change, negative = cytotoxicity is 1.25% (inactive). `C[C@H]1CN([C@@H](C)CO)C(=O)c2cccc(NC(=O)Nc3ccccc3)c2O[C@@H]1CN(C)S(C)(=O)=O`: the activity change, negative = cytotoxicity was -1.01% (inactive).

The assay is the same for the next values; noted with them: ldlA[mSR-BI] CHO cells viability, CellTiter-Glo ATP, 3 h; at 68 µM (top of the series).
Turning to `CCOc1ccc(NC(=O)CN2CCN(CC(=O)Nc3cc(OC)cc(OC)c3)CC2)cc1`, the activity change, negative = cytotoxicity is -11.7% (inactive).

The subject of a further assay is ldlA[mSR-BI] CHO cells viability, CellTiter-Glo ATP, 3 h. The assay is described as above.
Details: not given
The procedure, abridged:
as §1
For the compound `O=C(Nc1cc(Cl)ccc1Cl)c1cc(Cl)ccc1NS(=O)(=O)c1ccc(Cl)c([N+](=O)[O-])c1`, the IC50 was > 70 µM (inactive).

Regarding `O=C(Nc1ccc(-c2nc3ccc(NC(=O)c4ccccc4)cc3[nH]2)cc1)c1ccccc1`, the IC50 was > 70 µM (inactive). Same read-out and setting: to `C[C@H]1CN([C@@H](C)CO)C(=O)c2cccc(NC(=O)Nc3ccccc3)c2O[C@@H]1CN(C)Cc1ccc(C(F)(F)F)cc1` belongs 66.6 µM. Regarding `Cc1cc(C(=O)C(C)OC(=O)C2=NNC(=O)CC2)c(C)n1-c1ccc(OC(F)F)cc1` (stereo not given), the IC50 is > 70 µM (inactive).

For the compound `Cc1ccc2oc(-c3cccc(NC(=O)c4cc(-n5cnnc5)ccc4Cl)c3)nc2c1`, the IC50 is 12.8 µM. Regarding `CCOc1ccccc1/C=C/c1onc(C)c1S(=O)(=O)N1CCC(C(=O)NC(C)(C)C)CC1`, the IC50 is > 70 µM (inactive). For the compound `Cc1ccc(-c2nnc(N3CCC(C)CC3)c3ccccc23)cc1C`, the IC50 was 68.5 µM.
